Measured values taken from PMC9245008 (ACS chemical biology, 2022).

How the values were obtained:
[1] = molecular target: T1, TAK1 (Homo sapiens, UniProt O43318); assay: MRC Dundee kinase panel screen at 10 μM; assay type: biochemical
T1 sequence (O43318 with tags, fused parts or gaps limits assumed): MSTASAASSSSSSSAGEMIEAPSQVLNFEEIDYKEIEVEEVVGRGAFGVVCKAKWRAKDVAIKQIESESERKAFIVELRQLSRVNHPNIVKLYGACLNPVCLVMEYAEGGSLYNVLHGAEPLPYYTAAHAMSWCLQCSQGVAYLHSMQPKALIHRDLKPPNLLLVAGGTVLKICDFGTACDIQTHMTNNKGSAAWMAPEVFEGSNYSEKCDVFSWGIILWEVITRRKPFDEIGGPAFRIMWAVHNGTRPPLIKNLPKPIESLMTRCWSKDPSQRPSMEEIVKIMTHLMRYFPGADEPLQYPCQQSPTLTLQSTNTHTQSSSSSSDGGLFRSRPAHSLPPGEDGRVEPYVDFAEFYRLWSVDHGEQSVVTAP

[2] = molecular target: T2, NUAK1 (Homo sapiens, UniProt O60285); assay: MRC Dundee kinase panel screen at 10 μM; assay type: biochemical
T2 sequence (O60285 1-661): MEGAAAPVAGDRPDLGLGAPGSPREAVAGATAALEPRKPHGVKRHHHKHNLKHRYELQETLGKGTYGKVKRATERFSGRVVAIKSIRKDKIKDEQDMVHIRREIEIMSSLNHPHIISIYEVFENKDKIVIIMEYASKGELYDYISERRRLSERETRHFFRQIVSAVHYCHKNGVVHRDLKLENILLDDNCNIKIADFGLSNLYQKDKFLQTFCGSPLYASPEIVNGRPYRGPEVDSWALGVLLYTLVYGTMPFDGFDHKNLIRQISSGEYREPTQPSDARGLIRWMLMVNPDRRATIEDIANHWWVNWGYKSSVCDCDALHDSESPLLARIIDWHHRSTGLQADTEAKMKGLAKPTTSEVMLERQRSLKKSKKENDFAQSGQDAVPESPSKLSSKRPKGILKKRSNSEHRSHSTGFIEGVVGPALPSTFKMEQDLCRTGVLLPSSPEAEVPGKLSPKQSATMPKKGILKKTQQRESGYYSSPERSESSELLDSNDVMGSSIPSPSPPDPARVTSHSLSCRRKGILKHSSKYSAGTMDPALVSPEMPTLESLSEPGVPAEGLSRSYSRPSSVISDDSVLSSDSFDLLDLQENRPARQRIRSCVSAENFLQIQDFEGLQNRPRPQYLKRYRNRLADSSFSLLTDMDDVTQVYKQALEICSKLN

[3] = molecular target: T1, TAK1; assay: Dose–response of top 10 kinase hits; assay type: biochemical; conditions: read-out: IC50 TAK1, n = 2
[4] = molecular target: T3, NUAK (Homo sapiens, UniProt O60285); assay: Dose–response of top 10 kinase hits; assay type: biochemical; conditions: read-out: IC50 NUAK, n = 2
T3 sequence (O60285 1-661): T2 sequence (O60285 1-661)

[5] = test system: TNF expression in THP-1 cells; assay: Cytokine dose–response curves in THP-1 cells; assay type: cell-based, human; conditions: read-out: IC50 TNF expression; LPS-stimulated THP-1, 24 h
Method in brief: (§1)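 THP-1 cells differentiated with PMA (100 nM) for up to 72 h, then rested 24 h in PMA-free RPMI. Pretreated with test compound (3.2 nM–32 μM) or DMSO vehicle, then stimulated with LPS (10 ng/mL). After 24 h, TNF, IL-6 and IL-1β in supernatant measured by Luminex and expressed as percent of vehicle control; n = 3.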

[6] = test system: IL-6 expression in THP-1 cells; assay: Cytokine dose–response curves in THP-1 cells; assay type: cell-based, human; conditions: read-out: IC50 IL-6 expression; LPS-stimulated THP-1, 24 h
Method in brief: as §1

[7] = test system: IL-1β expression in THP-1 cells; assay: Cytokine dose–response curves in THP-1 cells; assay type: cell-based, human; conditions: read-out: IC50 IL-1β expression; LPS-stimulated THP-1, 24 h
Method in brief: as §1

[8] = Oral pharmacokinetics in Sprague-Dawley rats; assay type: in vivo
[9] = Bioavailability in adult CD-1 mice; assay type: in vivo
[10] = oral administration, normal mice

SMILES: CCCn1c(NC(=O)c2cccc(C(N)=O)c2)nc2ccc(CN3CCCCC3)cc21 [HS-276]
- enzymatic activity [1]: < 15%
- enzymatic activity [2]: < 15%
- IC50 [3]: 8 nM
- IC50 [4]: 270 nM
- IC50 [5]: 138 nM
- IC50 [6]: 201 nM
- IC50 [7]: 234 nM
- time up to which μM serum levels are shown ([8]; post oral gavage, species not stated): up to 8 h
- time up to which μM plasma concentration is shown ([8]; rat, 50 mg/kg oral gavage): 8 to 12 h
- peak urine concentration ([8]; rat, 50 mg/kg oral gavage, at 12 h): 100 µM
- AUC0-last ([8]; rat, PO, 50 mg/kg): 6462 ng·h/mL
- Cmax ([8]; rat, PO, 50 mg/kg): 1890 ng/mL
- Tmax ([8]; rat, PO, 50 mg/kg): 2 h
- half-life ([8]; rat, PO, 50 mg/kg): 5.46 h
- AUC0-last ([9]; mouse, IV, 30 mg/kg): 7960.0 ng·h/mL
- Cmax ([9]; mouse, IV, 30 mg/kg): 11,162 ng/ml
- Tmax ([9]; mouse, IV, 30 mg/kg): 0.08 h
- half-life ([9]; mouse, IV, 30 mg/kg): 1.24 h
- %F ([9]; mouse, PO, 30 mg/kg): 98.1%
- AUC0-last ([9]; mouse, PO, 30 mg/kg): 7812 ng·h/mL
- Cmax ([9]; mouse, PO, 30 mg/kg): 3682 ng/mL
- Tmax ([9]; mouse, PO, 30 mg/kg): 1 h
- half-life ([9]; mouse, PO, 30 mg/kg): 1.41 h
- bioavailability [9, 10]: > 95%
- plasma levels [9, 10]: μM plasma levels
